Experimental data: paper PMC12219203 (Nature Communications, 2025)

Key:
NOD1 = NOD1 (Homo sapiens, UniProt Q9Y239); assay: HEK-Blue NOD1 SEAP reporter assay; type: cell-based; details: GM, M 20 μM; 18 h
How it was run: (§1)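 HEK-Blue hNod1 or hNod2 cells were seeded at 50,000 cells/well in DMEM/10% FBS without selection antibiotics and stimulated at once for 18 h (n = 3). Supernatant was mixed 1:4 with Quanti-Blue and incubated 6 h at 37 °C, and absorbance was read at 620 nm. Values were blanked against water-treated wells, and the respective parental Null cell readouts were subtracted.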

NOD2 = assay: HEK-Blue NOD2 SEAP reporter assay; type: cell-based, human; details: MDP, M-AE 200 nM; GM, M 20 μM; 18 h
How it was run: as §1

[1] = system: WT bone-marrow-derived macrophages (BMDMs); assay: Cytokine gene expression in WT BMDMs; type: cell-based, mouse; details: GM 2-8 mM, M 8 mM
How it was run: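 Marrow was flushed from the femur and tibia of female SPF C57BL/6J mice and red cells were lysed (NH4Cl/KHCO3). Cells at 200,000 cells/mL were differentiated for 6 days in IMDM with 20 ng/mL GM-CSF or 10% L929 supernatant, then switched to serum-free IMDM. Test compounds were added for 24 h (n = 3). Cytokine transcripts were measured by RT-qPCR (2-ΔΔCt, normalised to β-act).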

RAW264.7 cells = assay: Cytokine expression in RAW264.7 macrophages; type: cell-based, mouse; details: GM 1-4 mM, M 4 mM, 24 h
How it was run: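 RAW264.7 cells were kept in high-glucose IMDM with HEPES, 5% heat-inactivated FBS and penicillin/streptomycin at 37 °C, 5% CO2. They were exposed to test compounds for 24 h (n = 4). Total RNA was extracted with a column kit, and TNF-α and IL-6 transcripts were quantified by RT-qPCR using the 2-ΔΔCt method, normalised to β-act.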

Tlr4-/- BMDMs = assay: Cytokine secretion by Tlr4-/- BMDMs; type: cell-based, mouse; details: ELISA, 24 h; GM 4 mM, MDP 0.4 mM, LPS 100 ng/mL, CpG 100 nM
How it was run: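 Murine BMDMs were differentiated 6 days in complete medium with 20 ng/mL GM-CSF or 10% L929 supernatant, then switched to serum-free IMDM and stimulated 24 h. Mouse TNF-α and IL-6 in culture supernatants were quantified by sandwich ELISA. Samples were prediluted in 1% BSA in PBS, pH 7.4, where needed.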

RAW-Dual cells = assay: TNF-α secretion by RAW-Dual WT cells, with or without TLR inhibitors; type: cell-based, mouse; details: inhibitor 10 μM, 1 h pre-incubation, then GM 2 mM, 24 h; ELISA
How it was run: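 RAW-Dual cells were seeded at 100,000 cells/well and pre-incubated 1 h with 10 μM TLR2 (CU_CPT22), TLR4 (TAK-242) or TLR7/9 (AT791) inhibitor. They were then stimulated with 2 mM test compound for 24 h. Supernatants were cleared at 16,000 × g and TNF-α was measured by sandwich ELISA.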

Incubation with 10% FBS = type: in vitro ADME, bovine; details: 37 C, 16 h, LC-MS

Sequence of NOD1 (Q9Y239 whole entry): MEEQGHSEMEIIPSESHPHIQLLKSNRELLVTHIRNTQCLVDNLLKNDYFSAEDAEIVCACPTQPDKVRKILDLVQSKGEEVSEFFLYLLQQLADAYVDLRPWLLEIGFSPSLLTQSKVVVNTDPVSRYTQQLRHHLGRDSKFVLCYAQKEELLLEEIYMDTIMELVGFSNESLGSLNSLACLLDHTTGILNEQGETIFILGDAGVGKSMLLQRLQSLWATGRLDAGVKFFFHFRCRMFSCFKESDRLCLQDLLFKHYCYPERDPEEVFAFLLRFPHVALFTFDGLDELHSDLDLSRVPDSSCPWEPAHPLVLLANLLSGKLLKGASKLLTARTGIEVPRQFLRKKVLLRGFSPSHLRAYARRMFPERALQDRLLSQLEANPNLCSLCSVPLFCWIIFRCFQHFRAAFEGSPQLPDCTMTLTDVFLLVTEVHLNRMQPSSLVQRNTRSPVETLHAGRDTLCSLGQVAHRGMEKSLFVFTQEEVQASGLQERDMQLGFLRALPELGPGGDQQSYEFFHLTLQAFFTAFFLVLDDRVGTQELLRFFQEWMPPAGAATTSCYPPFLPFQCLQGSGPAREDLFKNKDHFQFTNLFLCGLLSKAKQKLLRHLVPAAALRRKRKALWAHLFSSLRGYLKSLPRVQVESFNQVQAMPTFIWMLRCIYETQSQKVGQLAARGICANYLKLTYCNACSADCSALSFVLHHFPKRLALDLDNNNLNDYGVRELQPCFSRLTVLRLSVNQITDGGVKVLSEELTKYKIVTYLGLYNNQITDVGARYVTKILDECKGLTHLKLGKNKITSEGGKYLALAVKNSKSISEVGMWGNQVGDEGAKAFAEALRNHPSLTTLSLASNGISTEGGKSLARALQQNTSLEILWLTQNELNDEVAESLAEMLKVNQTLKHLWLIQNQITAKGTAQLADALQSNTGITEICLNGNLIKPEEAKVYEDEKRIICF

In the case of `CC(=O)N[C@H]1C(O)O[C@H](CO)[C@@H](O)[C@@H]1O[C@H](C)C(=O)O` (some centres unmarked) [M, N-acetylmuramic acid, reference compound], the “NOD1 activation in HEK-Blue reporter cells (in words)” value (NOD1) is reported as “unable to activate NOD1/2”, the “NOD2 activation in HEK-Blue reporter cells (in words)” value (NOD2) is reported as “unable to activate NOD1/2” and the “Immuno-stimulatory activity (TNF-α, IL-6) in BMDMs (in words)” value [1] is reported as “less potent”. The “Immuno-stimulatory activity (TNF-α, IL-6) in RAW264.7 (in words)” value (RAW264.7 cells) was “less potent”.

For `CC(=O)N[C@H]1C(O)O[C@H](CO)[C@@H](O)[C@@H]1O[C@H](C)C(=O)N[C@@H](C)C(=O)N[C@H](CCC(=O)O)C(=O)O` (some centres unmarked) [M-AE], the “NOD2 activation in HEK-Blue reporter cells (in words)” value (NOD2) was “potent NOD2 activation similar to the model ligand MDP”.

In the case of `CC(=O)N[C@H]1C(O)O[C@H](CO)[C@@H](O)[C@@H]1O[C@H](C)C(=O)N[C@@H](C)C(=O)N[C@H](CCC(=O)O)C(N)=O` (stereo partly drawn) [MDP, N-acetylmuramyl-L-Ala-D-isoGln, reference compound], the “TNF-α and IL-6 production in Tlr4-/- BMDMs (in words)” value (Tlr4-/- BMDMs) is reported as “still trigger comparable proinflammatory cytokine production”.

In the case of `CCOC(=O)C1=CCCC[C@H]1S(=O)(=O)Nc1ccc(F)cc1Cl` [TAK-242], the “Effect of TLR inhibitor on GM-triggered TNF-α production” value (RAW-Dual cells) is reported as “suppressed GM-triggered TNF-α production”.

In the case of M-AEKAA, the “Degradation on incubation with 10% FBS” value (Incubation with 10% FBS) is reported as “reliably yields the expected degradation products: M and AEKAA”.
